From PMC4428392 (Anti-Cancer Agents in Medicinal Chemistry, 2014)
Several values for one entry are separate records, joined by “and”; a condition that tells them apart may be missing. Equal values may be shown once. Read-outs that look alike come from different tables or passages of the source.

Assays:
Type in all cases: cell-based, Human
[1] = tested on: HCT-116 cells; assay: Cell cycle assay by flow cytometry; settings: for G1 (%) / G2/M (%) / S (%) / Sub-G1 (%): 24 h
[2] = tested on: NCI-H460; assay: MTT cytotoxicity assay in normoxia and hypoxia, NCI-H460; settings: for IC50: Homo sapiens; for HCR = IC50 (aerobic)/IC50 (hypoxia): NCI-H460
In short: (§1)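 MCF-7 and HCT-116 were grown in DMEM; NCI-H460 in RPMI 1640 plus 10 mM HEPES; all media had 10% FBS, pyruvate and 1.5 g/L bicarbonate. Cells were seeded at 20000/well and grown 24 h at 20% O2, 5% CO2, 37 °C. Serial compound concentrations were then given for 24 h in normoxia, or for 6 h hypoxia (3% O2) followed by 18 h normoxia. MTT was read at 545 nm. IC50 came from linear regression of % inhibition versus log concentration, and HCR = IC50 normoxia/IC50 hypoxia.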

[3] = tested on: HCT-116; assay: MTT cytotoxicity assay in normoxia and hypoxia, HCT-116; settings: for HCR = hypoxic cytotoxicity ratio IC50 (aerobic)/IC50 (hypoxic): HCT-116; for IC50: Homo sapiens
In short: as §1

[4] = tested on: co-cultured HUVECs and fibroblasts; assay: In vitro tube formation test; settings: 2 μM, 11 days
In short: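 HUVECs were co-cultured with fibroblasts for 11 days in basal medium, solvent-control medium (0.2% DMSO), or solvent medium with test compound at 2 or 20 μM. Medium ± compound was renewed every 3 days, and suramin served as the kit positive control. HUVECs were stained with anti-CD31, and tube area, length, joints and paths were measured by image analyzer over 5 fields. Quadruplicate wells; mean ± SEM, n=4.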

[5] = tested on: cleaved PARP in HCT-116 cells; assay: Level of cleaved PARP by flow cytometry; settings: HCT-116, hypoxia, 30 µM, 24 h
[6] = tested on: HCT-116 cells; assay: ROS analysis by flow cytometry
In short: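 HCT-116 cells were treated with test compound at 15 or 30 µM in normoxia or hypoxia (24 h per methods; legend states 18 h). They were stained with CM-H2DCFDA for 45 min, collected, and analysed on a FACSCalibur flow cytometer. Fluorescence was normalised to solvent control; mean ± SEM, n=3.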

[7] = tested on: γ-H2AX in HCT-116 cells; assay: Level of γ-H2AX by flow cytometry; settings: 30 µM, 24 h
[8] = tested on: γ-H2AX and cleaved PARP in HCT-116 cells; assay: Dual-parameter γ-H2AX and cleaved PARP flow cytometry; settings: 30 µM, 24 h
[9] = tested on: MCF-7; assay: MTT cytotoxicity assay in normoxia and hypoxia, MCF-7
In short: as §1

[10] = tested on: caspase 3/7 in HCT-116 cells; assay: Caspase 3/7 activity; settings: 30 µM, 24 h; for level of active caspase 3/7: HCT-116, hypoxia, solvent control 7%; for effect on level of active caspase 3/7: HCT-116, normoxia
In short: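 HCT-116 cells were exposed to test compound at 30 µM for 24 h in normoxia or hypoxia. Cells were harvested, washed in PBS, centrifuged (350 g, 5 min) and stained with a FAM-FLICA caspase-3/7 inhibitor kit. Active caspase 3/7 was measured by flow cytometry. Data are mean ± SEM, n=3, compared with solvent control by one-way ANOVA with Tukey post hoc test.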

[11] = NCI-H460, 24 h, read-out: Cytotoxicity (IC50) NCI-H460 N
[12] = NCI-H460, read-out: Cytotoxicity (IC50) NCI-H460 H
[13] = HCT-116, 24 h, read-out: Cytotoxicity (IC50) HCT-116 N
[14] = HCT-116, read-out: Cytotoxicity (IC50) HCT-116 H
[15] = HCT-116, read-out: Cytotoxicity (IC50), cell kill under hypoxia

Molecule: 1,2,4-benzotriazine-1-oxide [Compound 1]
- effect on HCT-116 cell cycle (G2/M accumulation) ([1]; data not shown): invalid

Molecule: NCCNc1n[n+]([O-])c2ccccc2[n+]1[O-] [Compound 8a, N^1-(1,4-Dioxido-1,2,4-benzotriazine-3-yl)-1,2-ethanediamine]
- IC50 [2, 11]: 18.7 ± 2.7 µM
- IC50 [2, 12]: 10.1 ± 3.7 µM
- HCR = hypoxic cytotoxicity ratio IC50 (aerobic)/IC50 (hypoxic) [3]: 1.8
- IC50 [3, 13]: 40.3 ± 14.6 µM
- IC50 [3, 14]: 22.4 ± 9.7 µM
- IC50 [3, 15]: 22.4 µM

Molecule: NCCCNc1n[n+]([O-])c2ccccc2[n+]1[O-] [Compound 8b, N^1-(1,4-Dioxido-1,2,4-benzotriazine-3-yl)-1,3-propanediamine]
- IC50 [2, 11]: 95.6 ± 33.9 µM
- IC50 [2, 12]: 79.5 ± 26.6 µM
- HCR = hypoxic cytotoxicity ratio IC50 (aerobic)/IC50 (hypoxic) [3]: 1.7
- IC50 [3, 13]: 90.4 ± 3.5 µM
- IC50 [3, 14]: 54.8 ± 8 µM
- IC50 [3, 15]: 54.8 µM

Molecule: NCCCCCNc1n[n+]([O-])c2ccccc2[n+]1[O-] [Compound 8d, N^1-(1,4-Dioxido-1,2,4-benzotriazine-3-yl)-1,5-pentanediamine]
- IC50 [2, 11]: 101 ± 38.9 µM
- IC50 [2, 12]: 83.4 ± 33.8 µM
- HCR = hypoxic cytotoxicity ratio IC50 (aerobic)/IC50 (hypoxic) [3]: 1.7
- IC50 [3, 13]: 93.7 ± 20 µM
- IC50 [3, 14]: 55.3 ± 7.5 µM
- IC50 [3, 15]: 55.3 µM

Molecule: NCCCCCCNc1n[n+]([O-])c2ccccc2[n+]1[O-] [Compound 8e, N^1-(1,4-Dioxido-1,2,4-benzotriazin-3-yl)-1,6-hexanediamine]
- IC50 [2, 11]: 104 ± 15.1 µM
- IC50 [2, 12]: 68.7 ± 15.1 µM
- HCR = hypoxic cytotoxicity ratio IC50 (aerobic)/IC50 (hypoxic) [3]: 1.5
- IC50 [3, 13]: 91.2 ± 16.2 µM
- IC50 [3, 14]: 62.9 ± 11 µM
- IC50 [3, 15]: 62.1 µM

Molecule: NCCCCCCCNc1n[n+]([O-])c2ccccc2[n+]1[O-] [Compound 8f, N^1-(1,4-Dioxido-1,2,4-benzotriazine-3-yl)-1,7-heptanediamine]
- IC50 [2, 11]: 79.4 ± 22.6 µM
- IC50 [2, 12]: 42.8 ± 8.3 µM
- HCR = hypoxic cytotoxicity ratio IC50 (aerobic)/IC50 (hypoxic) [3]: 1.9
- IC50 [3, 13]: 78.3 ± 4.9 µM
- IC50 [3, 14]: 40.8 ± 4.3 µM
- IC50 [3, 15]: 40.8 µM

Molecule: NCCCCCCCCNc1n[n+]([O-])c2ccccc2[n+]1[O-] [Compound 8g, N^1-(1,4-Dioxido-1,2,4-benzotriazine-3-yl)-1,8-octanediamine]
- IC50 [2, 11]: 82.7 ± 20.4 µM
- IC50 [2, 12]: 45.8 ± 6.1 µM
- reduction of areas, lengths, paths and joints of tube formation [4]: 31-40%
- HCR = hypoxic cytotoxicity ratio IC50 (aerobic)/IC50 (hypoxic) [3]: 2.2
- IC50 [3, 13]: 97 ± 8.7 µM
- IC50 [3, 14]: 44.8 ± 6 µM
- IC50 [3, 15]: 44.8 µM

Molecule: [O-][n+]1nc(NCCNc2n[n+]([O-])c3ccccc3[n+]2[O-])nc2ccccc21 [Compound 9a, 3-(2-(1-Oxido-1,2,4-benzotriazin-3-yl)aminoethylamino)-1,2,4-benzotriazine-1,4-dioxide]
- cleaved PARP [5]: ~45%
- IC50 [2, 11]: 43.7 ± 12.5 µM
- IC50 [2, 12]: 17.5 ± 4.3 µM
- HCR = IC50 (aerobic)/IC50 (hypoxia) [2]: 2.5
- increase of ROS relative to control medium ([6]; HCT-116, hypoxia, 15 µM): 46 fold
- increase of ROS relative to control medium ([6]; HCT-116, hypoxia, 30 µM): 60 fold
- increase of ROS relative to control medium ([6]; HCT-116, normoxia, 15 µM): 3.4 fold
- increase of ROS relative to control medium ([6]; HCT-116, normoxia, 30 µM): 5.8 fold
- expression of γ-H2AX ([7]; HCT-116, hypoxia, solvent control 4%): around 30%
- effect on expression of γ-H2AX ([7]; HCT-116, normoxia): no significant effect
- cells expressing both γ-H2AX and cleaved PARP (upper right quadrant) ([8]; HCT-116, hypoxia): approximately 11%
- cells expressing both γ-H2AX and cleaved PARP (upper right quadrant) ([8]; HCT-116, normoxia): 0.1%
- reduction of areas, lengths, paths and joints of tube formation [4]: 70-80%
- HCR = IC50 (aerobic)/IC50 (hypoxia) [9]: > 6.0
- HCR = hypoxic cytotoxicity ratio IC50 (aerobic)/IC50 (hypoxic) [3]: 3.7
- IC50 [3, 13]: 66.3 ± 16.5 µM
- IC50 [3, 14]: 18.1 ± 2.6 µM
- G1 (%) ([1]; HCT-116, hypoxia, 15 µM): 26.2±3.7%
- G2/M (%) ([1]; HCT-116, hypoxia, 15 µM): 31.4% and 31.4±3.2%
- S (%) ([1]; HCT-116, hypoxia, 15 µM): 27.3±4.4%
- Sub-G1 (%) ([1]; HCT-116, hypoxia, 15 µM): 13.1% and 13.1±1.7%
- G1 (%) ([1]; HCT-116, hypoxia, 30 µM): 33.3±2.4%
- G2/M (%) ([1]; HCT-116, hypoxia, 30 µM): 16.7% and 16.7±2.5%
- S (%) ([1]; HCT-116, hypoxia, 30 µM): 25.8±3.8%
- Sub-G1 (%) ([1]; HCT-116, hypoxia, 30 µM): 24.3% and 24.3±2.8%
- G1 (%) ([1]; HCT-116, normoxia, 15 µM): 30.9±2.3%
- G2/M (%) ([1]; HCT-116, normoxia, 15 µM): 51.0% and 51.0±4.2%
- S (%) ([1]; HCT-116, normoxia, 15 µM): 15.0±5.5%
- Sub-G1 (%) ([1]; HCT-116, normoxia, 15 µM): 2.7±0.7%
- G1 (%) ([1]; HCT-116, normoxia, 30 µM): 24.3±4.1%
- G2/M (%) ([1]; HCT-116, normoxia, 30 µM): 58.3% and 58.3±2.8%
- S (%) ([1]; HCT-116, normoxia, 30 µM): 12.9±5.2%
- Sub-G1 (%) ([1]; HCT-116, normoxia, 30 µM): 3.8% and 3.8±1.7%
- level of active caspase 3/7 [10]: ~55%
- effect on level of active caspase 3/7 [10]: no apparent effect

Molecule: [O-][n+]1nc(NCCCNc2n[n+]([O-])c3ccccc3[n+]2[O-])nc2ccccc21 [Compound 9b, 3-(3-(1-Oxido-1,2,4-benzotriazin-3-yl)aminopropylamino)-1,2,4-benzotriazine-1,4-dioxide]
- IC50 [2, 11]: 44.6 ± 4.3 µM
- IC50 [2, 12]: 21.4 ± 4.8 µM
- HCR = IC50 (aerobic)/IC50 (hypoxia) [2]: 2.1
- reduction of areas, lengths, paths and joints of tube formation [4]: 45-50%
- IC50 [3, 13]: 53.8 ± 4.7 µM
- IC50 [3, 14]: 28.7 ± 6.7 µM
- Sub-G1 (%) ([1]; HCT-116, hypoxia, 15 µM): 4.3%
- G1 (%) ([1]; HCT-116, hypoxia, 30 µM): 28.1±1.2%
- G2/M (%) ([1]; HCT-116, hypoxia, 30 µM): 30.2±3.9%
- S (%) ([1]; HCT-116, hypoxia, 30 µM): 29.3±4.7%
- Sub-G1 (%) ([1]; HCT-116, hypoxia, 30 µM): 12.2% and 12.2±2.8%
- Sub-G1 (%) ([1]; HCT-116, normoxia, 15 µM): ~2.8%
- G1 (%) ([1]; HCT-116, normoxia, 30 µM): 35.0% and 35.0±5.1%
- G2/M (%) ([1]; HCT-116, normoxia, 30 µM): 48.0% and 48.0±1.9%
- S (%) ([1]; HCT-116, normoxia, 30 µM): 14.3±4.1%
- Sub-G1 (%) ([1]; HCT-116, normoxia, 30 µM): 2.1% and 2.1±0.1%
- level of active caspase 3/7 [10]: ~23%
- effect on level of active caspase 3/7 [10]: no apparent effect

Molecule: [O-][n+]1nc(NCCCCNc2n[n+]([O-])c3ccccc3[n+]2[O-])nc2ccccc21 [Compound 9c, 3-(4-(1-Oxido-1,2,4-benzotriazin-1-ium-3-yl)aminobutylamino)-1,2,4-benzotriazine-1,4-dioxide]
- IC50 [2, 11]: > 30 µM
- IC50 [2, 12]: > 30 µM
- IC50 [3, 13]: > 30 µM
- IC50 [3, 14]: > 30 µM

Molecule: [O-][n+]1nc(NCCCCCNc2n[n+]([O-])c3ccccc3[n+]2[O-])nc2ccccc21 [Compound 9d, 3-(5-(1-Oxido-1,2,4-benzotriazin-1-ium-3-yl)aminopentylamino)-1,2,4-benzotriazine-1,4-dioxide]
- IC50 [2, 11]: > 30 µM
- IC50 [2, 12]: > 30 µM
- IC50 [3, 13]: > 30 µM
- IC50 [3, 14]: > 30 µM

Molecule: [O-][n+]1nc(NCCCCCCNc2n[n+]([O-])c3ccccc3[n+]2[O-])nc2ccccc21 [Compound 9e, 3-(6-(1-Oxido-1,2,4-benzotriazin-1-ium-3-yl)aminohexylamino)-1,2,4-benzotriazine-1,4-dioxide]
- IC50 [2, 11]: > 30 µM
- IC50 [2, 12]: > 30 µM
- IC50 [3, 13]: > 30 µM
- IC50 [3, 14]: > 30 µM

Molecule: [O-][n+]1nc(NCCCCCCCNc2n[n+]([O-])c3ccccc3[n+]2[O-])nc2ccccc21 [Compound 9f, 3-(7-(1-Oxido-1,2,4-benzotriazin-1-ium-3-yl)aminoheptylamino)-1,2,4-benzotriazine-1,4-dioxide]
- IC50 [2, 11]: > 30 µM
- IC50 [2, 12]: > 30 µM
- IC50 [3, 13]: > 30 µM
- IC50 [3, 14]: > 30 µM

Molecule: [O-][n+]1nc(NCCCCCCCCNc2n[n+]([O-])c3ccccc3[n+]2[O-])nc2ccccc21 [Compound 9g, 3-(8-(1-Oxido-1,2,4-benzotriazin-1-ium-3-yl)aminooctylamino)-1,2,4-benzotriazine-1,4-dioxide]
- IC50 [2, 11]: > 30 µM
- IC50 [2, 12]: > 30 µM
- IC50 [3, 13]: > 30 µM
- IC50 [3, 14]: > 30 µM
